The results in this text go back to ChEMBL document CHEMBL1122637, “Synthesis and antiallergy activity of 10-oxo-10H-pyrido[1,2-a]thieno[3,2-d]pyrimidines and 10-oxo-10H-pyrido[1,2-a]thieno[3,4-d]pyrimidines” (1984).

Active and inactive are the calls of the source. The rule behind the calls is not given here.

For orientation: inhibition in vivo means the percentage by which the read-out fell short of the control. Low values mean little suppression, high ones strong suppression.

One experiment deals with Rattus norvegicus. Put plainly: Antiallergic activity in the rat passive cutaneous anaphylaxis (PCA) model after intraperitoneal administration at a dose 5 mg/kg. In kind it is functional. Particulars: ip. The essentials: (§1)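 Rats passively sensitized by intradermal injection of antiserum dilutions at several back sites, 48 h before iv challenge with 1 mg ovalbumin in 1 mL saline with 0.25% Evans blue. Drug given ip as a suspension in 1% gum tragacanth/saline 10-15 min before challenge. Wheal diameter read 30 min later. Five rats per group. % inhibition taken against control minus extrapolated base value at the highest antiserum concentration. Student's t test.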
As for `Cc1cc2c(=O)n3cc(C(=O)Nc4nn[nH]n4)ccc3nc2s1`, the inhibition in vivo at 5 mg/kg turned out to be 25%.
Same read-out and setting: the same measure for `O=C(O)c1ccc2nc3c(c(=O)n2c1)SCC3`: 46%; for `Cc1sc(C)c2c(=O)n3cc(C(=O)O)ccc3nc12`: 70%; for `O=C(Nc1nn[nH]n1)c1ccc2nc3ccsc3c(=O)n2c1`: 100%.
On the same count and under the same terms, the value for `O=c1c2sccc2nc2ccc(-c3nnn[nH]3)cn12` was 70%.
Still for that read-out and setting: the same measure for `Cc1sc(C)c2c(=O)n3cc(C(=O)Nc4nn[nH]n4)ccc3nc12`: 50%; for `Cc1cc2c(=O)n3cc(C(=O)O)ccc3nc2s1`: 100%; for `Cc1cc2nc3ccc(C(=O)Nc4nn[nH]n4)cn3c(=O)c2s1`: 21%.
In the case of `O=C(O)c1ccc2nc3ccsc3c(=O)n2c1`, the inhibition in vivo at 5 mg/kg worked out at 28%.
Still for that read-out and setting: the same measure for `O=c1c2c(nc3ccc(-c4nnn[nH]4)cn13)CSC2`: 100%.
Same read-out and setting: the value for `Cc1sc(C)c2c(=O)n3cc(-c4nnn[nH]4)ccc3nc12` was 47%; that for `O=C(Nc1nn[nH]n1)c1ccc2nc3c(c(=O)n2c1)CSC3` was 33%.
Still for that read-out and setting: the same measure for `Cc1cc2nc3ccc(-c4nnn[nH]4)cn3c(=O)c2s1`: 51%; for `O=c1c2cscc2nc2ccc(-c3nnn[nH]3)cn12`: 100%.
Molecule `Cc1cc2nc3ccc(C(=O)O)cn3c(=O)c2s1` had an inhibition in vivo at 5 mg/kg of 61%.
Same read-out and setting: the value for `O=C(Nc1nn[nH]n1)c1ccc2nc3cscc3c(=O)n2c1` was 49%.
On the same count and under the same terms, the same measure for `O=C(O)c1ccc2nc3cscc3c(=O)n2c1`: 41%; for `Cc1cc2c(=O)n3cc(-c4nnn[nH]4)ccc3nc2s1`: 100%.

For another experiment, the system named is Rattus norvegicus. Put plainly: Compound was tested for antiallergic activity in the rat passive cutaneous anaphylaxis (PCA) model after intraperitoneal administration at a dose 10 mg/kg. Format: functional. The following applies: ip. A digest of the protocol: as §1
`O=C(O)c1cc(=O)c2c(OCC(O)COc3cccc4oc(C(=O)O)cc(=O)c34)cccc2o1` [CROMOLYN SODIUM] came in with an inhibition in vivo at 10 mg/kg of 89%.

The test system of another experiment is Rattus norvegicus. Kind of experiment: Compound was tested for antiallergic activity in the rat passive cutaneous anaphylaxis (PCA) model after intraperitoneal administration at a dose 5 mg/kg; I denotes Inactive at 30 mg/kg. Format: functional, organism-based. The following applies: in the assay text read “Inactive at 5 mg/kg” for “Inactive at 30 mg/kg”. The essentials: as §1
As to `O=c1c2c(nc3ccc(-c4nnn[nH]4)cn13)CCS2`, the inhibition entry was “inactive”.
On the same count and under the same terms, the same measure for `O=C(O)c1ccc2nc3c(c(=O)n2c1)CSC3`: “inactive”.
